Source: PubChem
PRMT1 inh: PRMT1 methyltransferase inhibitors, primary screen, biochemical, fluorescence polarization. recombinant PRMT1, activity-based probe fluorescence polarization. 1.3% of 370,000 active. inhibition, % at 2.79 µM;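 active = inhibition above about 21% made by adding two undisclosed values, limit read from the data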
TCR-CD3 inh: inhibitors of human TCR-CD3 interaction, primary screen, biochemical, fluorescence, TAMRA-labeled TCR probe | T-cell receptor (TCR) | inhibition, % at 9.4 µM | 0.37% of 360,000 active;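 also: recombinant mutant TCR 2C K166C tagged with TAMRA read by polarization; 0% = receptor in buffer alone and 100% = receptor with positive control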
SIAE inh: human SIAE inhibitors, primary screen, biochemical, fluorescence polarization, FP-Rh probe, 1536-well HTS | SIAE FP-Rh probe binding | inhibition, % at 9.66 µM | Sialate O-acetylesterase (Homo sapiens), Q9HAT2 | 0.69% of 370,000 active | AID 1053197, 2014;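 active = inhibition above a cutoff: mean of compounds within the control limits plus 3 SD of those, cut at about 17% in these data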;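 also: 0% = plate median of compound wells and 100% = probe without SIAE protein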
HTRA1 inhibitor: HTRA1 serine protease inhibitors, primary screen, biochemical, fluorescence polarization, HTS | 0.5% of 340,000 active | recombinant HTRA1, FP-rhodamine activity-based probe | Q92743 | AID 504803, 2011 | inhibition, % at 5.96 µM; in the data active = inhibition above about 36%;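 also: 0% = enzyme with DMSO and 100% = wells lacking enzyme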
mABHD4 FP: ABHD4 inhibitors, primary screen, biochemical, fluorescence polarization, mouse | (Lyso)-N-acylphosphatidylethanolamine lipase (Mus musculus), Q8VD66 | purified mABHD4, FP-Rh probe fluorescence polarization | inhibition, % at 8.92 µM | 0.54% of 370,000 active | AID 720543, 2013;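 active = inhibition exceeding the mean over every tested compound plus 3 SD, cut at about 30% in these data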;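 also: 0% = plate median of compound wells and 100% = S159A mutant with DMSO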
Target sequence (Q8VD66 whole entry, looked up): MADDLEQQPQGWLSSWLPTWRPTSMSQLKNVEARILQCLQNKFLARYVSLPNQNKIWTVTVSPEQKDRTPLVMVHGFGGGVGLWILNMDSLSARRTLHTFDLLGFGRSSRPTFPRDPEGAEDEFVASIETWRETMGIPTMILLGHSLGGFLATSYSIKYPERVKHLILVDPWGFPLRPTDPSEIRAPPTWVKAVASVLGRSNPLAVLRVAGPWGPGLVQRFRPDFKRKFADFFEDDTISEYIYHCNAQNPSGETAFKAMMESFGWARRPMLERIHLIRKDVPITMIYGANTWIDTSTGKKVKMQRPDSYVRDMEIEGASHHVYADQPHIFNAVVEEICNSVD
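Doses – 8.92 µM, single dose · Material – wild-type mouse ABHD4 protein · Replication – single well per compound (singlicate) · Measure – percent inhibition of probe binding, normalized to plate controls · Schedule – 45 min compound pre-incubation plus 60 min probe step, 25 °C · Detection – fluorescence polarization with parallel and perpendicular emission, 525/598 nm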
HTRA1 conf: HTRA1 protease inhibitors, retest, confirmation, biochemical, fluorescence polarization. inhibition, % at 5.96 µM. 66% of 1,600 active. shares compounds with HTRA1 inhibitor. AID 540248, 2011. recombinant HTRA1, FP-rhodamine activity-based probe;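 active = mean inhibition over three repeats above a set limit taken from the earlier primary screen, cut at about 37% in these data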;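 also: 0% = HTRA1 with DMSO and 100% = wells lacking HTRA1; inhibitors block probe binding so polarization drops and inhibition rises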
BSA TAMRA ctr: compounds interfering with TAMRA-BSA probe, counter-screen for TCR-CD3 interaction inhibitor project, biochemical, fluorescence, TAMRA-labeled BSA; shares compounds with TCR-CD3 inh; TAMRA-labeled BSA probe fluorescence counterscreen; inhibition, % at 9.4 µM; 10% of 1,200 active; AID 652035, 2013; in the data active = inhibition above about 23%;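 also: 0% = buffer low control and 100% = reference high control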
TCR-CD3 inh conf: TCR-CD3 interaction inhibitors, retest, confirmation, biochemical, fluorescence, TAMRA-labeled TCR probe. shares compounds with TCR-CD3 inh. TAMRA-labeled TCR probe fluorescence binding assay. inhibition, % at 9.4 µM. 48% of 1,200 active. AID 652036, 2013
PRMT1 confirm: PRMT1 methyltransferase inhibitors, confirmation, biochemical, fluorescence polarization, triplicate; shares compounds with PRMT1 inh; recombinant His-PRMT1, activity-based probe fluorescence polarization; inhibition, % at 2.79 µM; 42% of 3,300 active;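 active = mean inhibition across replicates above the hit cutoff derived for the earlier primary screen, cut at about 22% in these data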
mABHD4 conf: ABHD4 inhibitors, retest, confirmation, biochemical, fluorescence polarization, mouse; shares compounds with mABHD4 FP; 55% of 1,800 active; inhibition, % at 8.92 µM; purified mABHD4, FP-Rh probe fluorescence polarization;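 active = mean inhibition across replicates above the hit cutoff set in the primary screen, cut at about 30% in these data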;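 also: 0% = wild-type ABHD4 with DMSO and 100% = catalytically dead S159A mutant with DMSO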
An asterisk follows results filed as active; x = no result shown. Sampled rows, rich in hits. Any-hit rate of the full collection: about 2.6%. Rule as the data show it, unless noted: active = inhibition above about 19%; inactive = the rest.

SMILES	PRMT1 inh	TCR-CD3 inh	SIAE inh	HTRA1 inhibitor	mABHD4 FP	HTRA1 conf	mABHD4 conf	others
S=c1[nH]nc(-c2ccccc2)n1/N=C/c1cccs1	x	x	x	5	x	x	x
O=C(O)CCNc1ccc(NCCC(=O)O)c2c1C(=O)c1ccccc1C2=O	27*	28*	13	44*	56*	59*	65*	BSA TAMRA ctr=13;TCR-CD3 inh conf=42*
COc1ccc(OC)c(S(=O)(=O)N2CCCCC2C(=O)N2CCN(Cc3ccc(F)cc3)CC2)c1 (stereo not given)	5	x	-1	x	5	x	x
Cc1[nH]c2ccccc2c1C(=O)C(C)OC(=O)c1ccc(NC(=O)CC#N)cc1 (stereo not given)	-2	14	-49	-60	-73	x	x
COC(=O)C[C@H]1CC[C@@H]2[C@H](COc3ccc(NC(=O)c4cccc(F)c4)cc3C(=O)N2C)O1	-2	x	2	x	1	x	x
CCOC(=O)CC[C@@]1(C(=O)OCC)C[C@@H](CC(=O)NCCc2ccccc2OC)C(=O)N2CCCC=C21	4	x	1	x	-4	x	x
O=C(N/N=C/c1ccc(O)c(O)c1)c1cccc(S(=O)(=O)N2CCCCC2)c1	0	4	17	35	21	x	x
Cc1cc2nc3c(=O)n(C4CCCCC4)c(=O)[nH]c3nc2cc1N	94*	-3	12	58*	25	28	x	PRMT1 confirm=118*
COC(=O)Cn1nc(-c2ccccc2)c2cccc(C(F)(F)F)c21	5	x	-2	x	-8	x	x
CCC[C@H]1[C@@H](OC(=O)NCc2ccc(Cl)cc2)CC[C@@]23CCCN2C(=O)CCC[C@@H]13	2	x	5	x	3	x	x
COC(=O)[C@@]1(Cc2ccccc2)[C@H]2C(=O)N(C)C(=O)[C@H]2[C@H]2CN=C(SCC3CC3)N21	0	5	1	7	-3	x	x
O=C(CSc1nc2ncccc2[nH]1)N1CCOCC1	-4	x	-3	x	2	x	x
O=C(Nc1ccccc1C(F)(F)F)OCCCN1CCC2(CCC(c3ccccc3)CC2)C1=O (stereo not given)	0	x	-8	x	-8	x	x
CCCCNC(=O)C1(C(=O)C2CC2)CC(c2ccccc2C(F)(F)F)=NO1 (stereo not given)	3	x	3	x	5	x	x
COc1cccc(N=Nc2ccc(O)c3ncccc23)c1	-11	0	8	76*	43*	67*	48*
COc1ccc(N/N=C(/N=Nc2nc(C)cc(=O)[nH]2)c2ccccc2)cc1	6	-3	9	71*	40*	76*	42*
Cc1cc(=O)[nH]c(SCC(=O)Nc2ccc(Cl)cc2)n1	1	x	0	x	0	x	x
C/C(=N\Nc1nc2c(s1)CCCC2)c1ccc(Cl)cc1	7	2	11	54*	32*	14	50*
Nc1cc2c(cc1O)CCCC2	5	7	7	44*	30*	30	28
COc1cccc(N2CCN(CC(=O)NCc3ccco3)CC2)c1	3	x	3	x	1	x	x
C=CCN1C(=O)[C@@H](CC(=O)NCCc2ccccc2OC)[C@]2(C(=O)OC)CCCCC=C12	1	x	3	x	3	x	x
Fc1cccc(Cl)c1C1Nc2cccc3cccc(c23)N1	33*	14	15	50*	57*	19	48*	PRMT1 confirm=27*
CN(C)c1ccc(C=c2c3cc([N+](=O)[O-])ccc3n3c2cc(-c2ccccc2)[n+]3C)cc1	12	57*	15	92*	78*	41*	28
Cc1ccc(S(=O)c2ccc([N+](=O)[O-])c3nonc23)cc1 (stereo not given)	58*	-3	-12	43*	44*	73*	x	PRMT1 confirm=106*
COc1ccc(S(=O)(=O)NCc2ccc3c(c2)cc(C)n3C)cc1	-2	35*	18*	40*	47*	0	15	BSA TAMRA ctr=25*;TCR-CD3 inh conf=28*
SMILES	PRMT1 inh	TCR-CD3 inh	SIAE inh	HTRA1 inhibitor	mABHD4 FP	HTRA1 conf	mABHD4 conf	others
S=c1[nH]c(-c2ccccc2)cn1/N=C/c1cccc2ccccc12	15	2	5	-33	3	x	x
O=C(O)c1ccc(NC2=C/C(=N/S(=O)(=O)c3cccs3)c3ccccc3C2=O)cc1	1	6	3	42*	37*	46*	78*
CC1(C)CCN2CCC(C)(C)c3c(O)ccc1c32	54*	11	-17	66*	21	27	x	PRMT1 confirm=14
CCNc1ccc(Br)cc(C(=O)/C=C/c2ccc3c(c2)OCO3)c1=O	38*	7	12	52*	38*	27	45*
Clc1ccccc1C1Nc2cccc3cccc(c23)N1	19	1	14	48*	48*	28	36*
CS(=O)(=O)OC12CCCN(C1)/C(=C/c1ccc(Cl)cc1)C2 (stereo not given)	0	x	7	x	3	x	x
CN(C)c1ccc(N/C=C/C(=O)c2ccco2)cc1	21*	12	11	47*	44*	12	6
NNC(=O)c1cc(O)c(O)c(O)c1	18	57*	6	79*	36*	21	6
COc1ccc(C)cc1N=Nc1ccc(O)c2ncccc12	3	-9	4	86*	36*	64*	39*
CC(C)Nc1ccc(Nc2ccnc3cc4ccccc4cc23)cc1	-3	-2	8	39*	31*	46*	54*
CCCCCCCCCCCCCCCC[n+]1cccc2ccccc21	-1	5	2	64*	37*	71*	54*
